Measured values as given in ChEMBL document CHEMBL1150247, “Structural determinants for affinity enhancement of a dual antagonist peptide entry inhibitor of human immunodeficiency virus type-1” (J Med Chem, 2008).
One block for each molecule: values may come before it.

Assays:
[1] = test system: Human immunodeficiency virus 1; assay: Antiviral activity against HIV1 BaL in CCR5 expressing P4 cells after 2 hrs; assay type: functional, organism-based; conditions: Human immunodeficiency virus 1, BaL, P4, 2 h
How it was run: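 P4-CCR5 cells (DMEM, 10% FBS, puromycin) seeded 1.2×10^4/well ~18 h ahead; exposed 2 h to HIV-1 BaL plus peptide, washed, cultured 46 more h; infection read by β-galactosidase reporter assay. Infectivity relative to mock-treated infected cells; IC50 from sigmoidal dose-response fit; two independent experiments combined.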

[2] = Inhibition of HIV1 YU2 gp120 binding to immobilized CD4 binding site specific immunoglobulin G b12 monoclonal antibody by surface plasmon resonance method; design: species or system Human immunodeficiency virus 1
[3] = Inhibition of HIV1 YU2 gp120 binding to immobilized CD4 binding site specific b6 monoclonal antibody by surface plasmon resonance method; design: species or system Human immunodeficiency virus 1
[4] = Inhibition of HIV1 YU2 gp120 binding to immobilized CD4 by surface plasmon resonance method; design: species or system Human immunodeficiency virus 1
[5] = Binding affinity to immobilized HIV1 YU2 gp120 by surface plasmon resonance method; design: species or system Human immunodeficiency virus 1
How it was run: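 YU2 gp120 (Drosophila S2-expressed, F105-affinity purified) amine-coupled to CM5 chip (~4000 RU); peptides in PBS injected at 15 μL/min, 5 min association, 5 min dissociation. Buffer and anti-IL5Rα 2B6R control-surface responses subtracted; kinetic constants fitted in BIAevaluation.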

[6] = Inhibition of HIV1 YU2 gp120 binding to immobilized CD4 induced 17b monoclonal antibody by surface plasmon resonance method; design: species or system Human immunodeficiency virus 1
[7] = Inhibition of HIV1 YU2 gp120 binding to immobilized CD4 binding site specific F105 monoclonal antibody by surface plasmon resonance method; design: species or system Human immunodeficiency virus 1
[8] = Cytotoxicity against CCR5 expressing human P4 cells after 2 hrs by MTT assay; assay type: cell-based; conditions: p4, 2 h
How it was run: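 P4-CCR5 cells seeded 4×10^4/well ~18 h ahead, exposed 2 h to varying peptide concentrations, washed, then viability by MTT; triplicate in two independent assays.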

- IC50 [1]: 156 nM
- IC50 [2]: 117 nM
- IC50 [3]: 136 nM
- IC50 [4]: 67 nM
- Kd [5]: 12 nM
- IC50 [6]: 94 nM
- IC50 [7]: 76 nM
Structure (SMILES): CC[C@H](C)[C@H](NC(=O)[C@@H](N)CCCNC(=N)N)C(=O)N[C@@H](CC(N)=O)C(=O)N[C@@H](CC(N)=O)C(=O)N[C@H](C(=O)N1C[C@@H](n2cc(-c3ccc(C)cc3)nn2)C[C@H]1C(=O)N[C@@H](Cc1c[nH]c2ccccc12)C(=O)N[C@@H](CO)C(=O)N[C@@H](CCC(=O)O)C(=O)N[C@@H](C)C(=O)N[C@@H](CCSC)C(=O)N[C@@H](CCSC)C(=O)O)[C@@H](C)CC
- Activity [8]: Non-toxic

- Kd [5]: 154 nM
Structure (SMILES): CC[C@H](C)[C@H](NC(=O)[C@@H](N)CCCNC(=N)N)C(=O)N[C@@H](CC(N)=O)C(=O)N[C@@H](CC(N)=O)C(=O)N[C@H](C(=O)N1C[C@@H](n2cc(-c3ccc(OC)cc3)nn2)C[C@H]1C(=O)N[C@@H](Cc1c[nH]c2ccccc12)C(=O)N[C@@H](CO)C(=O)N[C@@H](CCC(=O)O)C(=O)N[C@@H](C)C(=O)N[C@@H](CCSC)C(=O)N[C@@H](CCSC)C(=O)O)[C@@H](C)CC

- Kd [5]: 388 nM
Structure (SMILES): CC[C@H](C)[C@H](NC(=O)[C@@H](N)CCCNC(=N)N)C(=O)N[C@@H](CC(N)=O)C(=O)N[C@@H](CC(N)=O)C(=O)N[C@H](C(=O)N1C[C@@H](n2cc(Cn3nnc4ccccc43)nn2)C[C@H]1C(=O)N[C@@H](Cc1c[nH]c2ccccc12)C(=O)N[C@@H](CO)C(=O)N[C@@H](CCC(=O)O)C(=O)N[C@@H](C)C(=O)N[C@@H](CCSC)C(=O)N[C@@H](CCSC)C(=O)O)[C@@H](C)CC

- Kd [5]: 128 nM
Structure (SMILES): CC[C@H](C)[C@H](NC(=O)[C@@H](N)CCCNC(=N)N)C(=O)N[C@@H](CC(N)=O)C(=O)N[C@@H](CC(N)=O)C(=O)N[C@H](C(=O)N1C[C@@H](n2cc(-c3ccccc3C)nn2)C[C@H]1C(=O)N[C@@H](Cc1c[nH]c2ccccc12)C(=O)N[C@@H](CO)C(=O)N[C@@H](CCC(=O)O)C(=O)N[C@@H](C)C(=O)N[C@@H](CCSC)C(=O)N[C@@H](CCSC)C(=O)O)[C@@H](C)CC

- Kd [5]: 160 nM
Structure (SMILES): CC[C@H](C)[C@H](NC(=O)[C@@H](N)CCCNC(=N)N)C(=O)N[C@@H](CC(N)=O)C(=O)N[C@@H](CC(N)=O)C(=O)N[C@H](C(=O)N1C[C@@H](n2cc(-c3cc(C)c(C)cc3C)nn2)C[C@H]1C(=O)N[C@@H](Cc1c[nH]c2ccccc12)C(=O)N[C@@H](CO)C(=O)N[C@@H](CCC(=O)O)C(=O)N[C@@H](C)C(=O)N[C@@H](CCSC)C(=O)N[C@@H](CCSC)C(=O)O)[C@@H](C)CC

- IC50 [1]: 418 nM
- IC50 [2]: 191 nM
- IC50 [3]: 235 nM
- IC50 [4]: 146 nM
- Kd [5]: 9 nM
- IC50 [6]: 177 nM
- IC50 [7]: 137 nM
Structure (SMILES): CCc1ccc(-c2cn([C@H]3C[C@@H](C(=O)N[C@@H](Cc4c[nH]c5ccccc45)C(=O)N[C@@H](CO)C(=O)N[C@@H](CCC(=O)O)C(=O)N[C@@H](C)C(=O)N[C@@H](CCSC)C(=O)N[C@@H](CCSC)C(=O)O)N(C(=O)[C@@H](NC(=O)[C@H](CC(N)=O)NC(=O)[C@H](CC(N)=O)NC(=O)[C@@H](NC(=O)[C@@H](N)CCCNC(=N)N)[C@@H](C)CC)[C@@H](C)CC)C3)nn2)cc1
- Activity [8]: Non-toxic

- Kd [5]: 14000 nM
Structure (SMILES): CC[C@H](C)[C@H](NC(=O)[C@@H](N)CCCNC(=N)N)C(=O)N[C@@H](CC(N)=O)C(=O)N[C@@H](CC(N)=O)C(=O)N[C@H](C(=O)N1C[C@@H](n2cc(-c3ccccc3OC)nn2)C[C@H]1C(=O)N[C@@H](Cc1c[nH]c2ccccc12)C(=O)N[C@@H](CO)C(=O)N[C@@H](CCC(=O)O)C(=O)N[C@@H](C)C(=O)N[C@@H](CCSC)C(=O)N[C@@H](CCSC)C(=O)O)[C@@H](C)CC

- Kd [5]: 25000 nM
Structure (SMILES): CC[C@H](C)[C@H](NC(=O)[C@@H](N)CCCNC(=N)N)C(=O)N[C@@H](CC(N)=O)C(=O)N[C@@H](CC(N)=O)C(=O)N[C@H](C(=O)N1C[C@@H](n2cc(-c3ccccc3N)nn2)C[C@H]1C(=O)N[C@@H](Cc1c[nH]c2ccccc12)C(=O)N[C@@H](CO)C(=O)N[C@@H](CCC(=O)O)C(=O)N[C@@H](C)C(=O)N[C@@H](CCSC)C(=O)N[C@@H](CCSC)C(=O)O)[C@@H](C)CC

- Kd [5]: 437 nM
Structure (SMILES): CC[C@H](C)[C@H](NC(=O)[C@@H](N)CCCNC(=N)N)C(=O)N[C@@H](CC(N)=O)C(=O)N[C@@H](CC(N)=O)C(=O)N[C@H](C(=O)N1C[C@@H](n2cc(-c3ccc(N)cc3)nn2)C[C@H]1C(=O)N[C@@H](Cc1c[nH]c2ccccc12)C(=O)N[C@@H](CO)C(=O)N[C@@H](CCC(=O)O)C(=O)N[C@@H](C)C(=O)N[C@@H](CCSC)C(=O)N[C@@H](CCSC)C(=O)O)[C@@H](C)CC

- Kd [5]: 91 nM
Structure (SMILES): CC[C@H](C)[C@H](NC(=O)[C@@H](N)CCCNC(=N)N)C(=O)N[C@@H](CC(N)=O)C(=O)N[C@@H](CC(N)=O)C(=O)N[C@H](C(=O)N1C[C@@H](n2cc(-c3ccc(F)cc3)nn2)C[C@H]1C(=O)N[C@@H](Cc1c[nH]c2ccccc12)C(=O)N[C@@H](CO)C(=O)N[C@@H](CCC(=O)O)C(=O)N[C@@H](C)C(=O)N[C@@H](CCSC)C(=O)N[C@@H](CCSC)C(=O)O)[C@@H](C)CC

- Kd [5]: 1930 nM
Structure (SMILES): CC[C@H](C)[C@H](NC(=O)[C@@H](N)CCCNC(=N)N)C(=O)N[C@@H](CC(N)=O)C(=O)N[C@@H](CC(N)=O)C(=O)N[C@H](C(=O)N1C[C@@H](n2cc(-c3ccccc3CO)nn2)C[C@H]1C(=O)N[C@@H](Cc1c[nH]c2ccccc12)C(=O)N[C@@H](CO)C(=O)N[C@@H](CCC(=O)O)C(=O)N[C@@H](C)C(=O)N[C@@H](CCSC)C(=O)N[C@@H](CCSC)C(=O)O)[C@@H](C)CC

- Kd [5]: 38 nM
Structure (SMILES): CC[C@H](C)[C@H](NC(=O)[C@@H](N)CCCNC(=N)N)C(=O)N[C@@H](CC(N)=O)C(=O)N[C@@H](CC(N)=O)C(=O)N[C@H](C(=O)N1C[C@@H](n2cc(-c3ccc(F)c(C)c3)nn2)C[C@H]1C(=O)N[C@@H](Cc1c[nH]c2ccccc12)C(=O)N[C@@H](CO)C(=O)N[C@@H](CCC(=O)O)C(=O)N[C@@H](C)C(=O)N[C@@H](CCSC)C(=O)N[C@@H](CCSC)C(=O)O)[C@@H](C)CC

- IC50 [1]: 610000 nM
- IC50 [2]: 65 nM
- IC50 [3]: 85 nM
- IC50 [4]: 99 nM
- IC50 [6]: 129 nM
- IC50 [7]: 23 nM
Structure (SMILES): CC[C@H](C)[C@H](NC(=O)[C@@H](N)CCCNC(=N)N)C(=O)N[C@@H](CC(N)=O)C(=O)N[C@@H](CC(N)=O)C(=O)N[C@H](C(=O)N1C[C@@H](n2cc(-c3ccc(CCc4ccccc4)cc3)nn2)C[C@H]1C(=O)N[C@@H](Cc1c[nH]c2ccccc12)C(=O)N[C@@H](CO)C(=O)N[C@@H](CCC(=O)O)C(=O)N[C@@H](C)C(=O)N[C@@H](CCSC)C(=O)N[C@@H](CCSC)C(=O)O)[C@@H](C)CC
- Activity [8]: Non-toxic

- Kd [5]: 54 nM
Structure (SMILES): CC[C@H](C)[C@H](NC(=O)[C@@H](N)CCCNC(=N)N)C(=O)N[C@@H](CC(N)=O)C(=O)N[C@@H](CC(N)=O)C(=O)N[C@H](C(=O)N1C[C@@H](n2cc(-c3cccc4ccccc34)nn2)C[C@H]1C(=O)N[C@@H](Cc1c[nH]c2ccccc12)C(=O)N[C@@H](CO)C(=O)N[C@@H](CCC(=O)O)C(=O)N[C@@H](C)C(=O)N[C@@H](CCSC)C(=O)N[C@@H](CCSC)C(=O)O)[C@@H](C)CC

- Kd [5]: 98 nM
Structure (SMILES): CC[C@H](C)[C@H](NC(=O)[C@@H](N)CCCNC(=N)N)C(=O)N[C@@H](CC(N)=O)C(=O)N[C@@H](CC(N)=O)C(=O)N[C@H](C(=O)N1C[C@@H](n2cc(C3=CCCCC3)nn2)C[C@H]1C(=O)N[C@@H](Cc1c[nH]c2ccccc12)C(=O)N[C@@H](CO)C(=O)N[C@@H](CCC(=O)O)C(=O)N[C@@H](C)C(=O)N[C@@H](CCSC)C(=O)N[C@@H](CCSC)C(=O)O)[C@@H](C)CC

- Kd [5]: 741 nM
Structure (SMILES): CC[C@H](C)[C@H](NC(=O)[C@@H](N)CCCNC(=N)N)C(=O)N[C@@H](CC(N)=O)C(=O)N[C@@H](CC(N)=O)C(=O)N[C@H](C(=O)N1C[C@@H](n2cc(-c3cc(C)ccc3C)nn2)C[C@H]1C(=O)N[C@@H](Cc1c[nH]c2ccccc12)C(=O)N[C@@H](CO)C(=O)N[C@@H](CCC(=O)O)C(=O)N[C@@H](C)C(=O)N[C@@H](CCSC)C(=O)N[C@@H](CCSC)C(=O)O)[C@@H](C)CC

- Kd [5]: 83 nM
Structure (SMILES): CC[C@H](C)[C@H](NC(=O)[C@@H](N)CCCNC(=N)N)C(=O)N[C@@H](CC(N)=O)C(=O)N[C@@H](CC(N)=O)C(=O)N[C@H](C(=O)N1C[C@@H](n2cc(-c3cccc(C)c3)nn2)C[C@H]1C(=O)N[C@@H](Cc1c[nH]c2ccccc12)C(=O)N[C@@H](CO)C(=O)N[C@@H](CCC(=O)O)C(=O)N[C@@H](C)C(=O)N[C@@H](CCSC)C(=O)N[C@@H](CCSC)C(=O)O)[C@@H](C)CC

- Kd [5]: 2700 nM
Structure (SMILES): CC[C@H](C)[C@H](NC(=O)[C@@H](N)CCCNC(=N)N)C(=O)N[C@@H](CC(N)=O)C(=O)N[C@@H](CC(N)=O)C(=O)N[C@H](C(=O)N1C[C@H](n2cc(-c3ccccc3)nn2)C[C@H]1C(=O)N[C@@H](Cc1c[nH]c2ccccc12)C(=O)N[C@@H](CO)C(=O)N[C@@H](CCC(=O)O)C(=O)N[C@@H](C)C(=O)N[C@@H](CCSC)C(=O)N[C@@H](CCSC)C(=O)O)[C@@H](C)CC

- Kd [5]: 115 nM
Structure (SMILES): CC[C@H](C)[C@H](NC(=O)[C@@H](N)CCCNC(=N)N)C(=O)N[C@@H](CC(N)=O)C(=O)N[C@@H](CC(N)=O)C(=O)N[C@H](C(=O)N1C[C@@H](n2cc(CSc3ccccc3)nn2)C[C@H]1C(=O)N[C@@H](Cc1c[nH]c2ccccc12)C(=O)N[C@@H](CO)C(=O)N[C@@H](CCC(=O)O)C(=O)N[C@@H](C)C(=O)N[C@@H](CCSC)C(=O)N[C@@H](CCSC)C(=O)O)[C@@H](C)CC
